From ChEMBL document CHEMBL1149179, “Synthesis and biological evaluation of a new class of geldanamycin derivatives as potent inhibitors of Hsp90” (J Med Chem, 2004)

Key:
[1] = molecular target: T1, Heat shock protein HSP90 (Homo sapiens, UniProt P07900+P08238); experiment: (§1) Concentration required to inhibit Bis-ANS activity by recombinant heat shock protein 90 (rHSP90) conformational assay
Procedure, shortened: (§2)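 Compound at 100–0.3 µM or DMSO for 60 min at 37 °C, then bis-ANS (0.1 mM stock) for 30 min at 37 °C. Fluorescence read at ex 393/em 484 nm, minus a no-protein background. IC50 = 50% inhibition of bis-ANS signal versus DMSO; n = 2.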

[2] = molecular target: T1, Heat shock protein HSP90; experiment: Concentration required to inhibit biotin-GM binding to recombinant heat shock protein 90(rHsp90); format: protein assay
Procedure, shortened: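 rHsp90 coated in PBS overnight at 4 °C. Compound at 100–0.3 µM or DMSO for 60 min at 37 °C. Then 10 µM biotinylated geldanamycin 60 min and 20 µg/mL streptavidin-phycoerythrin 60 min, both at 37 °C, with washes between. Fluorescence read at ex 485/em 580 nm, minus an uncoated-well background. % binding inhibition calculated versus DMSO.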

[3] = molecular target: T1, Heat shock protein HSP90; experiment: […] human epidermal growth factor 2 (Her-2) degradation in MCF-7 cells; format: cell-based; settings: mcf7
Procedure, shortened: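 MCF7 cells in DMEM with 10% FBS and 10 mM HEPES, treated at 65–70% confluence with compound (1000 nM down to 3 nM, half-log steps) for 16 h. Trypsinized cells stained with PE anti-Her-2 or PE isotype control (1 µg/mL, 15 min). Flow cytometry with 10,000 events; control-subtracted mean fluorescence versus DMSO cells. EC50 = 50% Her-2 degradation; n = 2.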

[4] = Ratio of inhibitory concentration of rHsp90 and cell lysate Hsp90
[5] = molecular target: T1, Heat shock protein HSP90; experiment: Concentration of test compound required for inhibition of binding of rHsp90 in MCF-7 cell lysate; format: cell-based
Procedure, shortened: (§3)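 Lysate incubated ± compound 30 min at 4 °C, then with biotin-GM on streptavidin magnetic beads 1 h at 4 °C. Beads washed three times and boiled in SDS sample buffer. Bound Hsp90 detected by Western blot and band quantitation. IC50 taken as half-maximal inhibition of binding.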

[6] = system: MCF7; experiment: Inhibitory concentration of compound against MCF-7 cells by MTS assay; format: functional, cell-based; settings: Homo sapiens
Procedure, shortened: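 MCF7 cells seeded at 2000/well in DMEM with 10% FBS and left overnight to adhere; final culture volume 100 µL. Viability read with MTS/PMS (mixed 20:1, 20 µL per well) as A490 after 2-4 h, with cell-free medium plus MTS-PMS as background. % viable cells taken relative to untreated cells; IC50 is the concentration giving 50% viable cells; n = 2.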

[7] = molecular target: T1, Heat shock protein HSP90; experiment: Concentration of test compound required for half-maximal inhibition of binding of Heat shock 90 KD protein by MCF-7 cell lysate assay; format: cell-based; procedure, shortened: as §3
[8] = as §1; set-up: species or system Homo sapiens; procedure, shortened: as §2

Row | Structure (SMILES) | IC50 [1] [nM] | IC50 [2] [nM] | IC50 [3] [nM] | Ratio [4] | IC50 [5] [nM] | IC50 [6] [nM] | IC50 [7] [nM] | IC50 [8] [nM]
1 | CO[C@H]1/C=C\C=C(/C)C(=O)NC2=CC(=O)C(NC(=O)c3ccc(CN4CCCCC4)cc3)=C(C[C@@H](C)C[C@H](OC)[C@H](O)[C@@H](C)/C=C(\C)[C@@H]1OC(N)=O)C2=O | 2100 | 2500 | > 10000 | – | – | – | – | –
2 | CO[C@H]1/C=C\C=C(/C)C(=O)NC2=CC(=O)C(NC(=O)OCC(C)C)=C(C[C@@H](C)C[C@H](OC)[C@H](O)[C@@H](C)/C=C(\C)[C@@H]1OC(N)=O)C2=O | 4000 | 4000 | 120 | 1330 | 3 | 180 | – | –
3 | CO[C@H]1/C=C\C=C(/C)C(=O)NC2=CC(=O)C(c3ccccc3)=C(C[C@@H](C)C[C@H](OC)[C@H](O)[C@@H](C)/C=C(\C)[C@@H]1OC(N)=O)C2=O | 3000 | 3000 | 280 | 43 | – | – | 70 | –
4 | COc1ccc(N2CCN(Cc3ccc(C(=O)NC4=C5C[C@@H](C)C[C@H](OC)[C@H](O)[C@@H](C)/C=C(\C)[C@H](OC(N)=O)[C@@H](OC)/C=C\C=C(/C)C(=O)NC(=CC4=O)C5=O)cc3)CC2)cc1 | 1500 | 3000 | 220 | – | – | – | – | –
5 | CO[C@H]1/C=C\C=C(/C)C(=O)NC2=CC(=O)C(NC(=O)c3ccco3)=C(C[C@@H](C)C[C@H](OC)[C@H](O)[C@@H](C)/C=C(\C)[C@@H]1OC(N)=O)C2=O | 4000 | 4000 | 500 | – | – | – | – | –
6 | CO[C@H]1/C=C\C=C(/C)C(=O)NC2=CC(=O)C(c3cccs3)=C(C[C@@H](C)C[C@H](OC)[C@H](O)[C@@H](C)/C=C(\C)[C@@H]1OC(N)=O)C2=O | 1700 | 1700 | 250 | 31 | – | – | 55 | –
7 | CO[C@H]1/C=C\C=C(/C)C(=O)NC2=CC(=O)C(NC(=O)c3ccc(CCl)cc3)=C(C[C@@H](C)C[C@H](OC)[C@H](O)[C@@H](C)/C=C(\C)[C@@H]1OC(N)=O)C2=O | 2000 | 4000 | 550 | – | – | – | – | –
8 | CO[C@H]1/C=C\C=C(/C)C(=O)NC2=CC(=O)C(NC(=O)C(C)=O)=C(C[C@@H](C)C[C@H](OC)[C@H](O)[C@@H](C)/C=C(\C)[C@@H]1OC(N)=O)C2=O | 20000 | 15000 | 1700 | – | – | – | – | –
9 | CO[C@H]1/C=C\C=C(/C)C(=O)NC2=CC(=O)C(NC(=O)c3ccccc3)=C(C[C@@H](C)C[C@H](OC)[C@H](O)[C@@H](C)/C=C(\C)[C@@H]1OC(N)=O)C2=O | 3000 | 4000 | 200 | – | – | – | – | –
10 | CO[C@H]1/C=C\C=C(/C)C(=O)NC2=CC(=O)C(NC(=O)c3ccc(CN(C)C)cc3)=C(C[C@@H](C)C[C@H](OC)[C@H](O)[C@@H](C)/C=C(\C)[C@@H]1OC(N)=O)C2=O | 3000 | 17000 | 1700 | 200 | 15 | > 30000 | – | –
11 | CCCN(CCC)Cc1ccc(C(=O)NC2=C3C[C@@H](C)C[C@H](OC)[C@H](O)[C@@H](C)/C=C(\C)[C@H](OC(N)=O)[C@@H](OC)/C=C\C=C(/C)C(=O)NC(=CC2=O)C3=O)cc1 | 1200 | 3000 | 500 | – | – | 500 | – | –
12 | CCN(Cc1ccccc1)Cc1ccc(C(=O)NC2=C3C[C@@H](C)C[C@H](OC)[C@H](O)[C@@H](C)/C=C(\C)[C@H](OC(N)=O)[C@@H](OC)/C=C\C=C(/C)C(=O)NC(=CC2=O)C3=O)cc1 | 1000 | 1100 | 140 | 92 | 12 | 200 | – | –
13 | CO[C@H]1/C=C\C=C(/C)C(=O)NC2=CC(=O)C(NC(=O)c3cccs3)=C(C[C@@H](C)C[C@H](OC)[C@H](O)[C@@H](C)/C=C(\C)[C@@H]1OC(N)=O)C2=O | 3000 | 2000 | 400 | 75 | – | – | 40 | –
14 | CO[C@H]1/C=C\C=C(/C)C(=O)NC2=CC(=O)C(NC(=O)c3cccc(CCl)c3)=C(C[C@@H](C)C[C@H](OC)[C@H](O)[C@@H](C)/C=C(\C)[C@@H]1OC(N)=O)C2=O | 10000 | – | 1000 | – | – | – | – | –
15 | C=CCNC1=C2C[C@@H](C)C[C@H](OC)[C@H](O)[C@@H](C)/C=C(\C)[C@H](OC(N)=O)[C@@H](OC)/C=C/C=C(\C)C(=O)NC(=CC1=O)C2=O | – | – | – | 40 | – | – | – | 700
16 | COc1cccc(C(=O)NC2=C3C[C@@H](C)C[C@H](OC)[C@H](O)[C@@H](C)/C=C(\C)[C@H](OC(N)=O)[C@@H](OC)/C=C\C=C(/C)C(=O)NC(=CC2=O)C3=O)c1 | 900 | 1300 | 180 | – | – | – | – | –
17 | CO[C@H]1/C=C\C=C(/C)C(=O)NC2=CC(=O)C(NC(=O)c3ccc([N+](=O)[O-])cc3)=C(C[C@@H](C)C[C@H](OC)[C@H](O)[C@@H](C)/C=C(\C)[C@@H]1OC(N)=O)C2=O | 2000 | 3500 | 300 | – | – | – | – | –
18 | C=CCNC(=O)NC1=C2C[C@@H](C)C[C@H](OC)[C@H](O)[C@@H](C)/C=C(\C)[C@H](OC(N)=O)[C@@H](OC)/C=C\C=C(/C)C(=O)NC(=CC1=O)C2=O | – | 35000 | > 10000 | – | – | – | – | –
19 | CO[C@H]1/C=C\C=C(/C)C(=O)NC2=CC(=O)C(NC(=O)c3ccc(CN4CCN(c5ccc(Cl)cc5)CC4)cc3)=C(C[C@@H](C)C[C@H](OC)[C@H](O)[C@@H](C)/C=C(\C)[C@@H]1OC(N)=O)C2=O | 1000 | 1000 | 250 | 111 | 9 | 150 | – | –
20 | CO[C@H]1/C=C\C=C(/C)C(=O)NC2=CC(=O)C(NC(=O)c3ccc(CN4CCN(c5ccc([N+](=O)[O-])cc5)CC4)cc3)=C(C[C@@H](C)C[C@H](OC)[C@H](O)[C@@H](C)/C=C(\C)[C@@H]1OC(N)=O)C2=O | 1300 | 1000 | 200 | – | – | – | – | –
21 | CO[C@H]1/C=C\C=C(/C)C(=O)NC2=CC(=O)C(NC(=O)c3ccc(CN4CCc5ccccc5C4)cc3)=C(C[C@@H](C)C[C@H](OC)[C@H](O)[C@@H](C)/C=C(\C)[C@@H]1OC(N)=O)C2=O | 1500 | 1000 | 200 | – | – | – | – | –
22 | CO[C@H]1/C=C\C=C(/C)C(=O)NC2=CC(=O)C(NC(=O)c3ccc(CN4CCN(C)CC4)cc3)=C(C[C@@H](C)C[C@H](OC)[C@H](O)[C@@H](C)/C=C(\C)[C@@H]1OC(N)=O)C2=O | 8000 | 5000 | 800 | 67 | – | – | 120 | –
23 | CO[C@H]1/C=C\C=C(/C)C(=O)NC2=CC(=O)C(NC(=O)OCCCCN3CCOCC3)=C(C[C@@H](C)C[C@H](OC)[C@H](O)[C@@H](C)/C=C(\C)[C@@H]1OC(N)=O)C2=O | 1000 | 1000 | 500 | 100 | – | – | 10 | –
24 | CCOC(=O)NC1=C2C[C@@H](C)C[C@H](OC)[C@H](O)[C@@H](C)/C=C(\C)[C@H](OC(N)=O)[C@@H](OC)/C=C\C=C(/C)C(=O)NC(=CC1=O)C2=O | 3000 | 3000 | 260 | – | – | – | – | –
25 | COc1ccccc1C(=O)NC1=C2C[C@@H](C)C[C@H](OC)[C@H](O)[C@@H](C)/C=C(\C)[C@H](OC(N)=O)[C@@H](OC)/C=C\C=C(/C)C(=O)NC(=CC1=O)C2=O | 1000 | 1100 | 180 | – | – | – | – | –
26 | COc1ccc(C(=O)NC2=C3C[C@@H](C)C[C@H](OC)[C@H](O)[C@@H](C)/C=C(\C)[C@H](OC(N)=O)[C@@H](OC)/C=C\C=C(/C)C(=O)NC(=CC2=O)C3=O)cc1 | 4000 | 5000 | 400 | – | – | – | – | –
27 | CO[C@H]1/C=C\C=C(/C)C(=O)NC2=CC(=O)C(NC(=O)c3ccc(CN4CCN(C5CCCCC5)CC4)cc3)=C(C[C@@H](C)C[C@H](OC)[C@H](O)[C@@H](C)/C=C(\C)[C@@H]1OC(N)=O)C2=O | 5800 | 5500 | 600 | – | – | – | – | –
28 | CO[C@H]1/C=C\C=C(/C)C(=O)NC2=CC(=O)C(NC(=O)c3ccc(F)cc3)=C(C[C@@H](C)C[C@H](OC)[C@H](O)[C@@H](C)/C=C(\C)[C@@H]1OC(N)=O)C2=O | 1500 | 1500 | 250 | – | – | – | – | –
29 | CO[C@H]1/C=C\C=C(/C)C(=O)NC2=CC(=O)C(NC(=O)OCc3ccc(OC(C)=O)cc3)=C(C[C@@H](C)C[C@H](OC)[C@H](O)[C@@H](C)/C=C(\C)[C@@H]1OC(N)=O)C2=O | 2500 | 1000 | 50 | – | – | 40 | – | –
